Compound activity (PubChem)
ROMK mod – ROMK potassium channel modulators, primary screen, cell-based, thallium flux, MLSMR library; ATP-sensitive inward rectifier potassium channel 1 (Homo sapiens), P48048; actives 2% (n = 130,000); Tet-inducible ROMK, thallium flux fluorescence; actives lie on both sides; B-score at 10 µM;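 active = signal ratio slope over the read window, or its plate-corrected B-score, at least 3 SD from the plate mean, either direction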;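 also: B-score of the F/F0 ratio slope over 7 to 12 s after thallium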
Target sequence (P48048 whole entry, looked up): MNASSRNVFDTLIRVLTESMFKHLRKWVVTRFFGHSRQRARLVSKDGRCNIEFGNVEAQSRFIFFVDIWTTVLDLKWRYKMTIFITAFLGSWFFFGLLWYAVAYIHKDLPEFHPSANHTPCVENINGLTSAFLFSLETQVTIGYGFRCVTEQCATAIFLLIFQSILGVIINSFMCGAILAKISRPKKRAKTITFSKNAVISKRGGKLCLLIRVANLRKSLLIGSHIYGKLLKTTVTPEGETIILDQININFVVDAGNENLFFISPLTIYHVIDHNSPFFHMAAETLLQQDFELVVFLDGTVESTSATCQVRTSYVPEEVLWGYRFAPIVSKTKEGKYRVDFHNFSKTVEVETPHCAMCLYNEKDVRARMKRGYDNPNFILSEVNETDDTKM
PKD1 kinase inh – inhibitors of human PKD1 kinase, biochemical, fluorescence polarization. PKD1 kinase fluorescence polarization assay. inhibition, % (no concentration beside the values). actives 0.056% (n = 200,000); in the data active = inhibition above about 50%
Mdm2 ligase inh – MDM2-luciferase reporter signal enhancers, primary screen, MDM2 E3 ligase inhibitor project, cell-based, luminescence, 1536-well. cell-based MDM2 ubiquitination luciferase reporter, 2 h; 0 = plate control, 100 = twice control, blank-subtracted. signal enhancement, % at 5 µM. actives 0.11% (n = 210,000);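 active = signal enhancement of 30% or more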;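 also: luminescence tracks abundance of the self-degrading MDM2-luciferase fusion protein; higher signal means inhibition of MDM2 E3 ligase activity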
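Material: Stable MDM2–luciferase fusion reporter cells | Amount: 2000 cells seeded into each well | Dosing: One concentration, 5 µM, with 0.2% DMSO | Incubation: 4 h cell settling then 2 h compound exposure, 37 °C | Measured by: Luciferase luminescence | Read-out basis: % enhancement relative to plate controls after blank subtraction | Benchmarks: Control and blank well means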
p97 ATPase inh – inhibitors of human p97 ATPase, primary screen, biochemical; Transitional endoplasmic reticulum ATPase (Homo sapiens), P55072; recombinant p97 ATPase, Kinase-Glo ATP luminescence, 3 h; inhibition, % at 8 µM; actives 0.42% (n = 220,000); AID 1481, 2009; in the data active = inhibition above about 15%;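 also: 0% = DMSO vehicle and 100% = wells lacking enzyme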
DTT redox prof – compounds producing H2O2 with reducing agent – biochemical, NIH compound library profiling, artefact control for MLSCN library redox annotation, primary screen; DTT-dependent redox cycling H2O2, phenol red/HRP absorbance; 100% = 100 µM peroxide control, 0% = buffer; activation, % at 10 µM; actives 0.03% (n = 200,000);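 active = activation of at least 50% relative to the plate's high and low controls in the primary single-dose screen; inactive = activation below 50%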;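 also: compound incubated with DTT at 0.8 mM final as the reducing agent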
Cl transport mod – KCC2 cotransporter modulators, thallium flux, primary screen, cell-based, HEK293 KCC2, FluoZin-2 fluorescence, MLSMR; Solute carrier family 12 member 5 (Homo sapiens), Q9H2X9; KCC2 cells, thallium flux FluoZin-2 fluorescence; B-score of Tl+ flux slope (higher = more flux/activation; lower = inhibition) at 10 µM; actives 2.2% (n = 190,000);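 active = thallium flux slope and its plate-corrected score both differing from the plate sample mean at a set confidence after two filtering rounds, in either direction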;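 also: slope of fluorescence scaled to starting intensity during 10 to 20 s after thallium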
KCC2 secondary – KCC2 modulators in sodium-free buffer, confirmation, cell-based, HEK293 KCC2, thallium flux, secondary assay. normalised thallium flux (F/F0 slope) at 10 µM. FluoZin2 fluorescence; hits give high values. actives 15% (n = 3,700). shares compounds with Cl transport mod;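 active = thallium flux slope above the same plate's solvent-only control mean plus 3 SD; inconclusive = the two replicate wells disagree; inactive = no significant difference from solvent-only control wells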
KCC2 bumet counter – thallium flux persisting under bumetanide in KCC2 cells, confirmation, counter-screen for KCC2 modulator project, cell-based, HEK293 KCC2, FluoZin2, secondary assay 3; actives 49% (n = 3,700); HEK293-KCC2 + bumetanide/ouabain; hits give high values; shares compounds with Cl transport mod; normalized thallium flux at 10 µM;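 active = thallium entry rate above the same plate's blocked-transporter control wells by more than 3 SD; inconclusive = the two repeat wells disagree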;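 also: raw slope of fluorescence over initial fluorescence between 10 and 20 s after thallium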
KCC2 sec2 – KCC2 modulators without ouabain present, confirmation, cell-based, HEK293 KCC2, thallium flux, FluoZin2, secondary assay 2 | normalized thallium flux at 10 µM | thallium flux FluoZin2 fluorescence; actives lie on both sides; F/F0 rise rate, 10–20 s post-thallium | actives 23% (n = 3,700) | shares compounds with Cl transport mod;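 active = thallium flux slope more than 3 SD above or below the plate's solvent-only control mean, mostly below; inconclusive = the two repeat wells disagreed; inactive = no significant shift from solvent-only controls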;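 also: raw slope with 0.1% DMSO as baseline and bumetanide as block control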
HEK counter1 – thallium flux modulation in parental HEK cells, confirmation, counter-screen for KCC2 modulator project, cell-based, counterscreen 1 | shares compounds with Cl transport mod | AID 1716, 2009 | thallium flux rate (normalised fluorescence) at 10 µM | HEK293 parental cells, thallium flux FluoZin2, ouabain; baseline-ratio fluorescence slope, 10–20 s after thallium | actives 46% (n = 3,700);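 active = thallium flux rate significantly above the same plate's solvent-only control wells, beyond their mean plus 3 SD; inconclusive = the two replicate wells gave conflicting results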
KCC2 retest ouab – KCC2 inhibitors and activators, ouabain retest, confirmation, HEK-KCC2 cells; shares compounds with Cl transport mod; HEK293-KCC2, thallium flux FluoZin2 fluorescence; bidirectional: low = inhibitor, high = activator; raw Tl+ flux slope (below DMSO = inhibition, above = activation) at 10 µM; actives 48% (n = 3,700); AID 1717, 2009;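 active = thallium flux slope beyond 3 SD from same-plate DMSO control mean in most replicates, usually higher, sometimes lower; inconclusive = repeat tests gave conflicting results; inactive = no significant difference from controls in most replicates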;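 also: slope of initial-normalized fluorescence between seconds 10 and 20 after thallium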
HEK293 Tl flux2 – native HEK Tl+ uptake effects, second counter-screen – HEK cells, counterscreen 2, counter-screen for KCC2 modulator project, confirmation. HEK293 parental, thallium flux FluoZin-2 fluorescence slope. thallium flux slope at 10 µM. actives 33% (n = 3,700). shares compounds with Cl transport mod. AID 1718, 2009;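 active = thallium flux slope above the same plate's solvent-control mean plus 3 SD in both duplicate wells; inconclusive = duplicate wells that disagreed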;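 also: run without ouabain in cells lacking the KCC2 cotransporter; slope of fluorescence scaled to its starting value between 10 and 20 s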
The depositor's hits bear a star; ? = inconclusive; / = no result given. Shown are actives, neighbours in structure and some others; about 3.4% of the full set was active somewhere.

SMILES	ROMK mod	PKD1 kinase inh	Mdm2 ligase inh	p97 ATPase inh	DTT redox prof	Cl transport mod	KCC2 secondary	KCC2 bumet counter	KCC2 sec2	HEK counter1	KCC2 retest ouab	HEK293 Tl flux2
O=C(C1CCCN(S(=O)(=O)c2cccs2)C1)N1CCc2ccccc2C1 (centres undefined)	/	-8.3	-3.3	0.5	1.9	-3.04*	0.00789	0.00614	0.0333	0.00424	0.0156*	0.0112
CCC(=O)Nc1cc(C)c(OC)c(C)c1	1.09	6.2	14.7	1.1	-0.3	0.665	/	/	/	/	/	/
CSC1=NS(=O)(=O)c2c(C)nn(C)c2S1	/	/	-13.7	3.6	/	-4.03*	0.00828	0.00667	0.0325	?	0.0191	?
CCn1nc(C)c(/C=N/NC(=S)Nc2ccc(Cl)cc2Cl)c1C	1.26	-9.1	-1.8	1.9	0.8	4.47*	0.00815	0.0105*	0.031	0.0084*	?	?
COc1ccc(NCc2nnc(SCC(=O)N3CCCc4ccccc43)o2)cc1	/	-15.3	-15.7	-1.4	-3.0	/	/	/	/	/	/	/
CN(c1ccccc1)S(=O)(=O)c1ccc(C(=O)Nc2nnc(-c3ccc(F)cc3)o2)cc1	/	3.0	-10.8	7.1	0.1	17.6*	0.0133*	0.0556*	0.034	?	0.0383*	0.0124
FC(F)(F)c1cnc(Sc2ncn[nH]2)c(Cl)c1	-0.0897	-0.1	-7.4	7.8	-1.6	0.0657	/	/	/	/	/	/
Cc1ccc(NC(=O)C(C)Sc2nc(=O)cc(N)n2-c2ccccc2)cc1 (centres undefined)	1.63	-6.8	-12.8	-0.3	0.4	/	0.00837	0.00652	0.0315	0.00399	0.0185	0.0113
S=c1[nH]nc(-c2ccccn2)n1/N=C/c1ccc(-c2ccccc2Br)o1	0.119	-6.5	-3.3	4.1	-1.9	84.4*	0.00596	0.135*	0.168*	0.138*	0.136*	0.155*
O=C(NNC1CC(=O)N(c2ccc(F)cc2)C1=O)c1cccnc1 (centres undefined)	-1.03	/	-3.6	5.5	/	0.283	/	/	/	/	/	/
O=C(O)CCC(=O)NNC(=O)CCC1CCCCC1	-0.184	-6.5	11.3	-5.3	-0.3	0.152	/	/	/	/	/	/
Cc1ccc2c(c1)Sc1ccccc1CC2=O	/	2.4	-20.8	3.1	1.5	/	/	/	/	/	/	/
O=C(NCc1ccco1)c1nc2c(nnn2Cc2cccc(Cl)c2)c(=O)[nH]1	/	0.3	2.9	1.8	3.0	-4.7*	0.00511	0.00581*	?	0.0063*	0.0143*	0.0103
Cc1nn(-c2ccccc2)nc1C(=O)Nc1nnc(C(F)(F)F)s1	/	/	-6.2	3.0	/	24.2*	0.0163*	0.0485*	0.0325	0.0188*	0.0403*	0.0135*
COc1cc(/C=C(\CC(=O)O)c2nc3ccccc3s2)cc(OC)c1O	1.18	0.6	-3.5	3.3	-0.5	0.0135	/	/	/	/	/	/
CN1CCN(c2ccccc2NC(=O)c2ccc(Br)o2)CC1	0.741	41.3	-11.3	0.6	1.2	0.0848	/	/	/	/	/	/
COc1ccccc1-c1ccc(SCC(=O)NCc2ccc3c(c2)OCO3)nn1	-2.08	-0.9	-1.5	1.8	-1.2	-1.51	/	/	/	/	/	/
FC(F)(F)c1nnc2c(Sc3ccccc3)nc3ccccc3n12	/	-9.2	0.5	8.3	2.5	0.0407	/	/	/	/	/	/
COc1ccc(-c2nnc(SCc3ncc(-c4ccccc4)o3)o2)cc1	0.205	-6.2	-12.0	-6.2	2.0	-2.98*	0.00685	0.00473	?	0.0066	0.018	0.0104
CC1CN(S(=O)(=O)c2ccc(NC(=O)CCN3C(=O)c4ccccc4C3=O)cc2)CC(C)O1 (centres undefined)	/	-4.2	-8.9	0.9	0.1	-3.86*	0.0156	0.00447	0.0294	0.0074	0.0165	0.0107
O=C(Cc1ccc(-n2cccc2)cc1)N1CCN(c2ccccc2F)CC1	/	4.1	12.5	2.1	1.4	-6.79*	0.00785	0.00549	0.0324	0.00378	0.0159*	0.0121
COCCCNC(=O)c1ccc(Cn2c(=O)[nH]c3ccccc3c2=O)cc1	-0.25	-8.0	/	2.6	0.4	0.203	/	/	/	/	/	/
CC(=O)NCc1nnc2c3ccccc3c(-c3ccccc3)nn12	-0.619	4.1	-40.3	-0.3	4.8	0.0553	/	/	/	/	/	/
COc1cccc2cc(-c3nnc(SCC(=O)Nc4nc(C)cs4)n3C)oc12	-0.029	-8.7	-4.3	0.6	1.3	-2.96*	0.00851	0.00573	0.0299	0.00669	0.0235	0.0103
CCOC(=O)C1(CCc2ccccc2)CCN(Cc2ccc(OC)cc2)CC1	-0.0367	-0.7	-8.0	-2.9	0.4	0.113	/	/	/	/	/	/
O=C(CSc1nnc(CNc2ccccc2)o1)c1ccc2c(c1)OCCO2	-0.593	-11.6	-14.8	-0.2	1.9	-4.39*	0.00592	?	0.0238*	0.00833	?	0.0111
